# Bioassay records deposited in PubChem BioAssay by several laboratories.
# Compounds with a hit are over-represented: about 2.6% of the library has one in this group of screens.
# Runt-CBFb FRET = inhibitors of RUNX1 Runt–CBFb binding, primary screen, biochemical, FRET, Cerulean-Runt, Venus-CBFb, uHTS; Runt-related transcription factor 1 (Homo sapiens) + Core-binding factor subunit beta …; Cerulean-Runt/Venus-CBFb FRET ratio 530/480, 1 h; inhibition, % at 20 µM; 0.46% of 220,000 active; AID 1496, 2009;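 active means inhibition over about 50% at 20 µM in the single-dose screen, limit read from the data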;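 further: 0% = DMSO wells and 100% = excess unlabeled CBFb competitor control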
# Target sequence (Q01196 whole entry, looked up): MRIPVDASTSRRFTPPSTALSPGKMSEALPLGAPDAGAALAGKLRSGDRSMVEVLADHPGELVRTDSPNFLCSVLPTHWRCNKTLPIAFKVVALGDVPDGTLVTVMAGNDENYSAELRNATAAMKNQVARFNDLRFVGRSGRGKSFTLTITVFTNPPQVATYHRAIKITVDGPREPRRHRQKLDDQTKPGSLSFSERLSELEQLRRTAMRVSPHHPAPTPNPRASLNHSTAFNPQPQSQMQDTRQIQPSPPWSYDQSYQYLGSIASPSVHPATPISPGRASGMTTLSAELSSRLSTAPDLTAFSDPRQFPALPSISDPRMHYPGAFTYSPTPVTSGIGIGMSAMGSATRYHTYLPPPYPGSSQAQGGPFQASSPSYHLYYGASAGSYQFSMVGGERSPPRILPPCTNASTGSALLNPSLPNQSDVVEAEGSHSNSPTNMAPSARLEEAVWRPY
# Target sequence (Q13951 whole entry, looked up): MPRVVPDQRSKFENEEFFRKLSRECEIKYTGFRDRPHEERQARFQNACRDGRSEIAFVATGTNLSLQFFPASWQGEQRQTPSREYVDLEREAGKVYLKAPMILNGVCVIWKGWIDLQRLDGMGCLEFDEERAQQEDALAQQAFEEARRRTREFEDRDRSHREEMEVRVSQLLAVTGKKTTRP
#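 Assay system: Cerulean-Runt domain / Medium: Tris 50 mM pH 7.5, KCl, K2SO4, 0.01% BSA / Timing: protein complex preformed 1 h, compound exposure 1 h, room temperature, dark / Measured by: FRET, excitation 422 nm, emission at 530 and 480 nm / Evaluation: loss of energy transfer signal / Control set: 5 µM unlabeled CBFb as full-inhibition high control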
# Runt-SMMHC FRET = inhibitors of RUNX1 Runt–CBFb-SMMHC binding, primary screen, biochemical, FRET, Cerulean-Runt, Venus-CBFb-SMMHC, uHTS. Runt-related transcription factor 1 (Homo sapiens) + Core-binding factor subunit beta …. Cerulean-Runt/Venus-CBFb-SMMHC FRET ratio 530/480, 1 h. inhibition, % at 20 µM. 0.74% of 220,000 active. AID 1434, 2008;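 active means mean inhibition across duplicate retests at 20 µM reaching about 50%, limit read from the data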;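 further: 0% = DMSO wells and 100% = wells with excess untagged CBFb-SMMHC; inhibitors lower the FRET ratio by blocking Runt binding to CBFb-SMMHC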
# VIM-2 inhibitor = VIM-2 metallo-beta-lactamase inhibitors, primary screen, biochemical, epi-absorbance readout, Pseudomonas aeruginosa enzyme. purified VIM-2, nitrocefin hydrolysis, epi-absorbance fluorescence. inhibition, % at 5.6 µM. 0.89% of 290,000 active. AID 1527, 2009;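 active means inhibition above the mean of all tested compounds plus 3 SD, cutoff set per screening run, cut at about 7.5% in these data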;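 further: red hydrolysis product quenches plate fluorescence so inhibitors raise well fluorescence; 0% = enzyme with DMSO and 100% = DMSO without enzyme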
# IMP-1 inh = IMP-1 metallo-beta-lactamase inhibitors, primary screen, biochemical, epi-absorbance readout, Pseudomonas aeruginosa enzyme. metallo-beta-lactamase IMP-1 (Pseudomonas aeruginosa). purified IMP-1, nitrocefin hydrolysis, epi-absorbance fluorescence. inhibition, % at 5.6 µM. 0.45% of 290,000 active. AID 1556, 2009;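 active means inhibition above the mean plus 3 SD of all compounds in the same screening run, cut at about 4.5% in these data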;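 further: 0% = IMP-1 with DMSO and 100% = DMSO wells lacking enzyme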
#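 System: purified recombinant IMP-1 beta-lactamase. Medium: Zinc- and detergent-supplemented HEPES buffer, pH 7.1. Compound: one 5.6 µM dose […]. Schedule: 15 min preincubation plus 25 min reaction at 25 °C. Technique: Epi-absorbance fluorescence, 480 nm excitation, 530 nm emission.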
# RanGTP-Imp inh = inhibitors of RanGTP-importin-beta interaction, primary screen, biochemical, FRET, CFP-Ran, YFP-importin-beta, homogeneous; Ran GTPase (GTP-bound) - importin-beta complex; cell-free CFP-Ran/YFP-importin-beta FRET ratio; inhibition, % (test concentration not listed); 1.1% of 300,000 active;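 active means more than half of the replicate wells show a fall in the fluorescence ratio signal beyond about 16%, limit read from the data, passing the limit was not always enough; inconclusive means exactly half of the replicate wells pass the set limit; inactive means fewer than half of replicates pass the limit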;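 further: 0% = DMSO wells and 100% = Ran loaded with GDP instead of GTP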
# * marks the source's active call; other numbers are inactive results; ? = inconclusive; . = no result shown.
SMILES,Runt-CBFb FRET,Runt-SMMHC FRET,VIM-2 inhibitor,IMP-1 inh,RanGTP-Imp inh
Cc1c(C)c2ccc(OC(C)C(=O)NCc3ccccn3)cc2oc1=O (stereo not drawn),.,.,0,-4,-5
Cc1nn(C)c(Cl)c1CN1CCN(C2CCCCC2)C(CCO)C1 (stereo not drawn),118*,-5,-2,1,4
Cc1cccc(N2CCN(S(=O)(=O)c3ccc4c(c3)CCCN4C(=O)C3CCC3)CC2C)c1 (stereo not drawn),.,.,-7,-2,-2
O=C(Cn1c(=O)oc2cc(S(=O)(=O)N3CCCC3)ccc21)NCc1ccc(F)cc1,1,-3,7.9*,-5,2
N=c1c(S(=O)(=O)c2ccc(Cl)cc2)cc2c(=O)n3ccccc3nc2n1Cc1ccco1,.,.,5,-2,96*
CCOC(OCC)c1cn(Cc2ccc3c(c2)C(=O)c2ccccc2C3=O)nn1,.,.,9.9*,-1,2
Cc1c(Cl)c(=O)n2c(=O)c(Cl)c(C)n12,21,86*,-1,-3,128*
Cc1c(C)c2ccc(OC(C)C(=O)NCCCN3CCOCC3)c(C)c2oc1=O (stereo not drawn),.,.,8.6*,1,-1
Cc1ccccc1NC(=O)CSc1nnc(C2CC2)n1CC1CCCO1 (stereo not drawn),.,.,-1,-1,2
O=C(COc1ccc2ccc(=O)oc2c1)NCCCn1ccnc1,.,.,1,-1,-2
Cc1cccn2c(=O)c3cc(C(=O)NCCc4ccccc4)c(=N)n(CC4CCCO4)c3nc12 (stereo not drawn),.,.,0,-2,181*
COC(=O)c1ccc2c(=O)n(CCCCCC(=O)NCc3ccc4c(c3)OCO4)c(=O)[nH]c2c1,0,2,-1,-4,35*
Cc1ccc(Cn2c(=N)c(C(=O)NCC3CCCO3)cc3c(=O)n4ccccc4nc32)cc1 (stereo not drawn),.,.,3,-3,161*
CC(C)OC(=O)c1c2nc3ccccc3nc2n2c1[nH]c(=O)c1ccccc12,17,62*,0,2,11
COc1ccc(C(=O)NC(C)c2ccc(-n3ccnc3)cc2)cc1[N+](=O)[O-] (stereo not drawn),.,.,-1,-2,-2
O=C1c2cccc3c(N4CCCCC4)ccc(c23)C(=O)N1c1cccc(O)c1,-304,-106,2,0,-266
CCCC[n+]1ccn(-c2nc3ccccc3nc2[N-]S(=O)(=O)c2ccccc2)c1,12,32,1,-1,5
CCOc1ccccc1CNC(=O)c1ccc(NC(=O)C2=C(C)OCCS2)cc1,.,.,-4,-2,-3
Cc1nc(N2CCCCC2)c2sc(=S)n(C)c2n1,0,1,-2,-3,-1
O=C1CC(Cc2ccc(Br)cc2)C(=O)N1c1ccccc1 (stereo not drawn),.,.,-2,-2,2
c1ccc2[nH]c(SCc3cn4ccccc4n3)nc2c1,0,1,3,-2,?
O=c1c2c(-c3ccccc3)csc2nc2c3ccccc3c(NCCN3CCOCC3)nn12,6,15,6,0,2
Cc1cc(-c2n[nH]c(=S)n2Cc2ccccc2)cs1,4,10,7.9*,0,1
CC1=NN(c2ccc(Cl)c(C(=O)O)c2)C(=O)/C1=C\c1ccc(-c2ccc(C(=O)O)cc2)o1,19,16,-2,7.7*,5
COc1ccc(-c2cn(Cc3ccc(C)cc3)nn2)cc1,.,.,-1,-1,-2
SMILES,Runt-CBFb FRET,Runt-SMMHC FRET,VIM-2 inhibitor,IMP-1 inh,RanGTP-Imp inh
COC(=O)C1=CN(CC2CCCO2)C=C(C(=O)OC)C1c1ccsc1 (stereo not drawn),88*,134*,-1,-1,11
N=c1oc2cc(O)ccc2cc1C(=O)Nc1ccc(Br)cc1,.,.,-5,-2,167*
Cc1ccc(S(=O)(=O)/C(C#N)=C/c2c(N3CCCCC3)nc3ccccn3c2=O)cc1,-27,-34,-1,-1,2
CCN(CC)C(=O)CSc1nc(N)c(C#N)c(-c2cccs2)c1C#N,-2,-3,-1,-2,0
CCC(C)NC(=O)c1ccccc1SC (stereo not drawn),2,1,2,-1,-2
Cc1cc(O)c(C=O)c2c1C(=O)Oc1c(CO)c(O)c3c(c1O2)C(O)OC3=O (stereo not drawn),53*,40,-2,2,.
Cc1cc(C)c2c(N)c3cccc(C)c3nc2n1,5,79*,18*,-1,126*
CC1(C)CC(=O)C2=C(C1)OC1=C(C(=O)CC(C)(C)C1)C2c1ccc(O)cc1O,6,42,-2,-2,93*
O=C(Nc1cnn(Cc2ccccc2)c1)c1cc2nc(-c3ccco3)cc(C(F)(F)F)n2n1,-4,6,0,-4,17*
COc1ccc(N2CC(C)Cn3c2nc2c3c(=O)n(CCc3ccccc3)c(=O)n2C)cc1 (stereo not drawn),-4,-1,.,.,41*
CC(C)(O)c1[nH]c2ccc(C#N)cc2c1C(C)(C)O,.,.,3,4.9*,7
CC(C)CN(C(=O)CN1CCc2ccccc21)c1c(N)n(CC(C)C)c(=O)[nH]c1=O,35,72*,-1,0,8
CCN(CC)C1CCN(C(=O)c2cc(COc3ccc(-n4cncn4)cc3)on2)C1 (stereo not drawn),.,.,3,1,8
Cc1ccc2nc3c(cc2c1)c(NC(=O)C(C)(C)C)nn3CC(C)C,.,.,1,-1,44*
CC1CCN(C(=O)CSc2nnc(-c3cc4ccccc4cc3O)n2Cc2ccco2)CC1,26,24,-2,-5,39*
Cc1c(CC(=O)N[C@H](C(=O)O)C(C)C)c(=O)oc2cc3c(cc12)CCC(C)(C)O3,.,.,-4,-4,2
CC(C)N(C(=O)c1ccc(C(=O)Nc2ccc([N+](=O)[O-])cc2)cc1)C(C)C,2,-2,2,5.6*,7
COc1ccc(/C=N/NC(=O)c2ccoc2C)cc1CN1CCN(c2ccc(F)cc2)CC1,.,.,0,0,0
CC(C)(C)c1cc(NCCCn2ccnc2)n2ncc(-c3ccccc3)c2n1,-3,-3,-4,-4,4
CCN(CC(=O)Nc1ccc2c(c1)OCCO2)C(=O)CC(NC(C)=O)c1ccccc1 (stereo not drawn),.,.,.,.,-2
COc1ccc(C2=NN(C(=O)CSc3nc(=O)n4cc(C)ccc4n3)C(c3ccc(C)cc3)C2)cc1 (stereo not drawn),.,.,.,.,-3
COCCCNC(=O)c1c(N)n(-c2ccc(S(N)(=O)=O)cc2)c2nc3ccccc3nc12,57*,82*,0,-2,61*
CC(C)(CNC(=O)c1ccc(Br)o1)CNC(=O)c1ccc(Br)o1,.,.,-1,-1,1
CC1(C)CC(=O)C2=C(C1)OC(N)=C(C#N)C2C#Cc1ccccc1 (stereo not drawn),-3,-9,-4,-1,6
